Experimental data reported in ChEMBL document CHEMBL5252538, “β-Lactam analogues of combretastatin A-4 prevent metabolic inactivation by glucuronidation in chemoresistant HT-29 colon cancer cells” (Eur J Med Chem, 2017).
Calls of active or inactive are those of the source. No cut-off for these calls is given here.

Assays:
MCF7 [1] = test: Antiproliferative activity against […] human MCF7 cells assessed as inhibition of cell growth incubated for 72 hrs by alamar blue assay; type: functional, cell-based; details: MCF7, 72 h
In short: (§1)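 Cells seeded 24 h before treatment (HL-60 4 × 10⁴, MCF-7 5 × 10³ per well), then given medium, vehicle (1% ethanol v/v) or serial dilutions (eight concentrations) for 72 h. Alamar Blue (10% v/v) added for 3–5 h at 37 °C in the dark, fluorescence read at ex 530/em 590 nm. Viability expressed relative to vehicle (100%), IC50 from dose–response curves; three experiments in triplicate.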

HT-29 [2] = test: Induction of cell cycle arrest in human HT-29 cells assessed as accumulation of cells at G2/M phase at 1 uM incubated for 24 hrs by RAase A/PI staining based flow cytometry analysis (reference value: 16%); type: functional
HT-29 [3] = test: Induction of cell cycle arrest in human HT-29 cells assessed as accumulation of cells at G0/G1 phase at 1 uM incubated for 24 hrs in presence of 2,3-bis(amino((2aminophenyl)thio)methylene)succinonitrile by RAase A/PI staining based flow cytometry analysis (reference value: 57%); type: functional
HT-29 [4] = test: Antiproliferative activity against combretastatin A-4 resistant human HT-29 cells assessed as inhibition of cell growth incubated for 72 hrs by SRB assay; type: functional, cell-based; details: HT-29, 72 h
In short: (§2)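 HT-29 (DMEM Glutamax, 10% FBS) seeded at 1 × 10⁴ cells/well, treated after 24 h with vehicle (1% ethanol v/v) or serial dilutions (eight concentrations) for 72 h; viability measured by sulforhodamine B protocol. Percent viability relative to vehicle control, IC50 from dose–response curves; mean of three experiments in triplicate.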

HT-29 [5] = test: Induction of cell cycle arrest in human HT-29 cells assessed as accumulation of cells in sub-G1 phase at 1 uM incubated for 72 hrs by RNase/PI staining based flow cytometry analysis (reference value: 6%); type: functional
HT-29 [6] = test: Induction of cell cycle arrest in human HT-29 cells assessed as accumulation of cells at G0/G1 phase at 1 uM incubated for 24 hrs by RAase A/PI staining based flow cytometry analysis (reference value: 57%); type: functional
Tubulin (Homo sapiens) [7] = target: T1, Tubulin (Homo sapiens) (UniProt P68371+Q9H4B7+P0DPH7+P68366+Q13509+Q71U36+P04350+Q3ZCM7+P07437+P68363+Q9BQE3+Q6PEY2+Q13885+Q9BVA1+Q9BUF5); test: Induction of microtubule disruption in human HT-29 cells assessed as effect on microtubule organization at 1 uM incubated for 16 hrs by immunofluorescence based confocal microscopic analysis; type: cell-based
HT-29 [8] = test: Induction of cell cycle arrest in human HT-29 cells assessed as accumulation of cells at G2/M phase at 1 uM incubated for 24 hrs in presence of 2,3-bis(amino((2-aminophenyl)thio)methylene)succinonitrile by RAase A/PI staining based flow cytometry analysis (reference value: 16%); type: functional
HL-60 [9] = test: Antiproliferative activity against […] human HL-60 cells assessed as inhibition of cell growth incubated for 72 hrs by alamar blue assay; type: functional, cell-based; details: HL-60, 72 h; in short: as §1
HT-29 [10] = test: Induction of cell cycle arrest in human HT-29 cells assessed as accumulation of cells in G2/M phase at 1 uM incubated for 24 to 72 hrs by RNase/PI staining based flow cytometry analysis; type: functional; details: time 24-72 hrs
MCF7 [11] = test: Induction of cell cycle arrest in human MCF7 cells assessed as accumulation of cells at sub-G1 phase at 0.5 uM incubated for 72 hrs by RNase/PI staining based flow cytometry analysis (reference value: 4%); type: functional
HT-29 [12] = test: Induction of apoptosis in human HT-29 cells assessed as upregulation of Bax protein expression at 0.1 to 1 uM incubated for 48 hrs by Western blot analysis; type: functional, cell-based; details: dose 0.1-1 µM
In short: (§3)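 HT-29 seeded at 1 × 10⁵ cells per T25 flask; left untreated, given vehicle (0.1% EtOH v/v) or compound at 0.1 or 1 µM for 48 h. Whole-cell lysates in RIPA with protease/phosphatase inhibitors, equal protein (BCA) on 12% SDS-PAGE, PVDF; probed for Mcl-1, PARP, Bax (1:1000), HRP secondary, ECL detection, GAPDH loading control; three independent occasions.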

[13] = Stability in phosphate buffer at pH 4 assessed as half life at 30 ug/ml measured for 24 hrs by analytical HPLC analysis; type: physicochemical; details: dose 30 µg/ml
Tubulin (Homo sapiens) [14] = target: T1, Tubulin (Homo sapiens); test: Induction of microtubule disruption in human HT-29 cells assessed as appearance of multiple micronucleus at 0.5 uM incubated for 16 hrs by immunofluorescence based confocal microscopic analysis; type: cell-based
In short: (§4)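 Fixed in 4% paraformaldehyde, permeabilised in 0.5% Triton X-100, blocked in 5% BSA, stained with anti-α-tubulin-FITC (DM1A, 1:100, 2 h) and Alexa Fluor 488, DAPI counterstain; confocal imaging, three occasions.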

HT-29 [15] = test: Induction of apoptosis in human HT-29 cells assessed as decrease in Mcl-1 protein expression at 0.1 to 1 uM incubated for 48 hrs by Western blot analysis; type: functional, cell-based; details: dose 0.1-1 µM; in short: as §3
Tubulin (Homo sapiens) [16] = target: T1, Tubulin (Homo sapiens); test: Induction of microtubule disruption in human MCF7 cells assessed as inhibition of microtubule formation at 0.5 uM incubated for 16 hrs by immunofluorescence based confocal microscopic analysis; type: cell-based
In short: (§5)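 MCF-7 seeded at 1 × 10⁵ cells/mL on chamber slides, treated 16 h with vehicle (1% ethanol v/v), CA-4 (0.1 µM) or compounds (0.5 µM). Paraformaldehyde fixation (4%, 20 min), Triton X-100 permeabilisation, BSA block, anti-α-tubulin-FITC (DM1A) plus Alexa Fluor 488, DAPI mounting; confocal imaging with identical settings per experiment; three independent occasions.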

[17] = Stability in phosphate buffer at pH 9 assessed as half life at 30 ug/ml measured for 24 hrs by analytical HPLC analysis; type: physicochemical; details: dose 30 µg/ml
[18] = Stability in phosphate buffer at pH 7.4 assessed as half life at 30 ug/ml measured for 24 hrs by analytical HPLC analysis; type: physicochemical; details: dose 30 µg/ml
[19] = test system: Panel NCI-60 (60 carcinoma cell lines); test: Antiproliferative activity against human panel NCI-60 (60 carcinoma cell lines) assessed as inhibition of cell growth at 10 uM incubated for 72 hrs by SRB assay; type: functional, cell-based
Tubulin (Homo sapiens) [20] = target: T1, Tubulin (Homo sapiens); test: Induction of microtubule disruption in human MCF7 cells assessed as shrunken spindle shaped microtubule formation at 0.5 uM incubated for 16 hrs by immunofluorescence based confocal microscopic analysis; type: cell-based; in short: as §5
MCF7 [21] = test: Antiproliferative activity against human MCF7 cells assessed as inhibition of cell growth incubated for 72 hrs by SRB assay; type: functional
HL-60 [22] = test: Antiproliferative activity against human HL-60 cells assessed as inhibition of cell growth incubated for 72 hrs by SRB assay; type: functional
HT-29 [23] = test: Antiproliferative activity against human HT-29 cells assessed as inhibition of cell growth incubated for 72 hrs by SRB assay; type: functional; in short: as §2
[24] = test system: Panel NCI-60 (60 carcinoma cell lines); test: Antiproliferative activity against human panel NCI-60 (60 carcinoma cell lines) incubated for 72 hrs by SRB assay; type: functional; details: read-out: LC50 (the source's name)
[25] = target: T2, Tubulin beta (Homo sapiens) (UniProt P68371+Q9H4B7+Q13509+P04350+Q3ZCM7+P07437+Q13885+Q9BVA1+Q9BUF5+A6NNZ2); test: Binding affinity to colchicine binding site of beta-tubulin in human HT-29 cells assessed as inhibition of beta-tubulin-EBI adduct formation at 10 uM pretreated for 2 hrs followed by EBI addition and measured after 1.5 hrs by Western blot analysis; type: cell-based; details: time 3.5 hrs
In short: (§6)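 Cells seeded at 5 × 10⁴/well, grown overnight, treated with vehicle (0.1% ethanol v/v) or compound (10 µM) for 2 h, then EBI (100 µM) added for 1.5 h. Cells washed with ice-cold PBS, lysed in Laemmli buffer, run on SDS-PAGE, blotted and probed for β-tubulin to detect the faster-migrating β-tubulin–EBI adduct; GAPDH reprobe for loading; three independent experiments.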

Tubulin (Homo sapiens) [26] = target: T1, Tubulin (Homo sapiens); test: Induction of microtubule disruption in human HT-29 cells assessed as complete loss of microtubule structure at 0.5 uM incubated for 16 hrs by immunofluorescence based confocal microscopic analysis; type: cell-based; in short: as §4
HT-29 [27] = test: Induction of cell cycle arrest in human HT-29 cells assessed as accumulation of cells at G2/M phase at 0.5 uM incubated for 72 hrs by RNase/PI staining based flow cytometry analysis relative to control; type: functional
In short: (§7)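 HT-29 treated with vehicle (0.1% ethanol v/v) or compound at 0.5 µM for 24, 48 and 72 h. Adherent plus detached cells collected, fixed overnight in ice-cold 70% ethanol at −20 °C, stained with PI (50 µg/mL) plus RNase A (50 µg/mL) 30 min at 37 °C. 10,000 cells analysed by flow cytometry at 488 nm; sub-G1, G0/G1, G2/M gated on DNA content; mean of three experiments.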

Tubulin (Homo sapiens) [28] = target: T1, Tubulin (Homo sapiens); test: Induction of microtubule disruption in human MCF7 cells assessed as depolymerization of microtubules at 0.5 uM incubated for 16 hrs by immunofluorescence based confocal microscopic analysis; type: cell-based; in short: as §5
Tubulin (Bos taurus) = Tubulin (Bos taurus) (UniProt Q6B856+Q862L2+Q862F3); test: Inhibition of bovine tubulin polymerisation assessed as fold reduction in Vmax at 10 uM measured every 30 secs for 30 mins by spectrophotometric method relative to control; type: protein assay
HT-29 [29] = test: Induction of cell cycle arrest in human HT-29 cells assessed as accumulation of cells in sub-G1 phase at 0.5 uM incubated for 72 hrs by RNase/PI staining based flow cytometry analysis (reference value: 6%); type: functional; in short: as §7
HT-29 [30] = test: Induction of cell cycle arrest in human HT-29 cells assessed as reduction in cells in G0 phase at 0.5 uM incubated for 72 hrs by RNase/PI staining based flow cytometry analysis; type: functional; in short: as §7
HT-29 [31] = test: Induction of apoptosis in human HT-29 cells assessed as increase in PARP cleavage at 0.1 uM incubated for 48 hrs by Western blot analysis; type: functional, cell-based; in short: as §3
HT-29 [32] = test: Induction of cell cycle arrest in human HT-29 cells assessed as reduction in cells in S phase at 0.5 uM incubated for 72 hrs by RNase/PI staining based flow cytometry analysis; type: functional; in short: as §7
MCF7 [33] = test: Induction of cell cycle arrest in human MCF7 cells assessed as accumulation of cells at G2/M phase at 0.5 uM incubated for 24 hrs by RNase/PI staining based flow cytometry analysis (reference value: 24%); type: functional
[34] = target: T2, Tubulin beta (Homo sapiens); test: Binding affinity to colchicine binding site of beta-tubulin in human MCF7 cells assessed as inhibition of beta-tubulin-EBI adduct formation at 10 uM pretreated for 2 hrs followed by EBI addition and measured after 1.5 hrs by Western blot analysis; type: cell-based; details: time 3.5 hrs; in short: as §6

COc1ccc(C2C(c3ccccc3)C(=O)N2c2cc(OC)c(OC)c(OC)c2)cc1O (mixture of isomers)
IC50 (MCF7 [1]): 0.004 µM | Activity (HT-29 [2]): 16% | Activity (HT-29 [3]): 26% | IC50 (HT-29 [4]): 0.43 µM | Activity (HT-29 [5]): 5% | Activity (HT-29 [6]): 60% | Activity (Tubulin (Homo sapiens) [7]): inactive | Activity (HT-29 [8]): 58% | IC50 (HL-60 [9]): 0.002 µM | Activity (HT-29 [10]): inactive

COc1cc(N2C(=O)C(O)C2c2ccc(SC)cc2)cc(OC)c1OC (racemic)
Activity (MCF7 [11]): 12% | Activity (HT-29 [12]): Active | IC50 (MCF7 [1]): 0.005 µM | half-life at 30 ug/ml [13]: 16 h | Activity (Tubulin (Homo sapiens) [14]): Active | Activity (HT-29 [15]): Active | Activity (Tubulin (Homo sapiens) [16]): Active | half-life at 30 ug/ml [17]: 16 h | half-life at 30 ug/ml [18]: > 24 h | inhibition [19]: Active | Activity (Tubulin (Homo sapiens) [20]): Active | GI50 (MCF7 [21]): < 0.01 µM | GI50 (HL-60 [22]): < 0.01 µM | IC50 (HT-29 [4]): 0.015 µM | GI50 (HT-29 [23]): < 0.01 µM | CC50 [24]: > 100 µM | inhibition [25]: Active | Activity (Tubulin (Homo sapiens) [26]): Active | Activity (HT-29 [27]): 68% | Activity (Tubulin (Homo sapiens) [28]): Active | fold change (FC) (Tubulin (Bos taurus)): 3.5 | Activity (HT-29 [29]): 15% | Activity (HT-29 [30]): Active | IC50 (HL-60 [9]): 0.015 µM | Activity (HT-29 [31]): Active | Activity (HT-29 [32]): Active | Activity (MCF7 [33]): 70% | inhibition [34]: Active
